# Tested on: HEK-293T
# Assay: Multiplex assay against HEK293T
# Type: toxicity, cell-based
# Conditions: human
# Method in brief: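 Tubulin, mitochondrial-mass and membrane-permeability phenotypes are per cents of healthy-nucleus cells. Cells were gated by CellPathfinder machine learning into Hoechst high-intensity objects or normal cells, normal cells into healthy, pyknosed or fragmented nuclei, and pyknosed cells into mitotic or apoptotic. Before that, live cells stained at seeding with Hoechst33342, BioTracker Green Microtubule Cytoskeleton Dye, MitoTracker Red and Annexin V Alexa Fluor 680 were imaged on a CQ1 microscope at 37°C and 5% CO2 after compound addition.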
# [1] = 12 h, 1 µM, compound concentration 1 uM, replicate 1
# [2] = 12 h, 1 µM, compound concentration 1 uM, replicate 2
# [3] = 12 h, 10 µM, compound concentration 10 uM, replicate 1
# [4] = 12 h, 10 µM, compound concentration 10 uM, replicate 2
# [5] = 24 h, 1 µM, compound concentration 1 uM, replicate 1
# [6] = 24 h, 1 µM, compound concentration 1 uM, replicate 2
# [7] = 24 h, 10 µM, compound concentration 10 uM, replicate 1
# [8] = 24 h, 10 µM, compound concentration 10 uM, replicate 2
# [9] = 48 h, 1 µM, compound concentration 1 uM, replicate 1
# [10] = 48 h, 1 µM, compound concentration 1 uM, replicate 2
# [11] = 48 h, 10 µM, compound concentration 10 uM, replicate 1
# [12] = 48 h, 10 µM, compound concentration 10 uM, replicate 2
smiles,measurement,setting,value
"CCCn1c(=O)c2[nH]c(C3CCCC3)nc2n(CCC)c1=O [1,3-DIPROPYL-8-CYCLOPENTYLXANTHINE [DPCPX]]",Population Apoptotic (%),[1],35%
same,Population Fragmented Nuclei (%),[1],7%
same,Population Healthy Nuclei (%),[1],79%
same,Population Hoechst High Intensity Objects (%),[1],6%
same,Population Membrane Permeable-Phenotype (%),[1],0%
same,Population Mitochondria Different-Phenotype (%),[1],44%
same,Population Mitotic Cells (%),[1],64%
same,Population Normal (%),[1],93%
same,Population Pyknosed Nuclei (%),[1],12%
same,Population Tubulin-Different-Phenotype (%),[1],32%
same,Total Cell Count,[1],443
same,Population Apoptotic (%),[2],54%
same,Population Fragmented Nuclei (%),[2],3%
same,Population Healthy Nuclei (%),[2],81%
same,Population Hoechst High Intensity Objects (%),[2],3%
same,Population Mitochondria Different-Phenotype (%),[2],52%
same,Population Mitotic Cells (%),[2],45%
same,Population Normal (%),[2],96%
same,Population Pyknosed Nuclei (%),[2],14%
same,Population Tubulin-Different-Phenotype (%),[2],15%
same,Total Cell Count,[2],361
same,Population Apoptotic (%),[3],60%
same,Population Fragmented Nuclei (%),[3],12%
same,Population Healthy Nuclei (%),[3],68%
same,Population Hoechst High Intensity Objects (%),[3],5%
same,Population Membrane Permeable-Phenotype (%),[3],0%
same,Population Mitochondria Different-Phenotype (%),[3],58%
same,Population Mitotic Cells (%),[3],39%
same,Population Normal (%),[3],94%
same,Population Pyknosed Nuclei (%),[3],19%
same,Population Tubulin-Different-Phenotype (%),[3],51%
same,Total Cell Count,[3],295
same,Population Apoptotic (%),[4],54%
same,Population Fragmented Nuclei (%),[4],7%
same,Population Healthy Nuclei (%),[4],75%
same,Population Hoechst High Intensity Objects (%),[4],18%
same,Population Mitochondria Different-Phenotype (%),[4],68%
same,Population Mitotic Cells (%),[4],45%
same,Population Normal (%),[4],81%
same,Population Pyknosed Nuclei (%),[4],16%
same,Population Tubulin-Different-Phenotype (%),[4],45%
same,Total Cell Count,[4],337
same,Population Apoptotic (%),[5],26%
same,Population Fragmented Nuclei (%),[5],8%
same,Population Healthy Nuclei (%),[5],78%
same,Population Hoechst High Intensity Objects (%),[5],4%
same,Population Membrane Permeable-Phenotype (%),[5],1%
same,Population Mitochondria Different-Phenotype (%),[5],25%
same,Population Mitotic Cells (%),[5],73%
same,Population Normal (%),[5],95%
same,Population Pyknosed Nuclei (%),[5],13%
same,Population Tubulin-Different-Phenotype (%),[5],20%
same,Total Cell Count,[5],610
same,Population Apoptotic (%),[6],28%
same,Population Fragmented Nuclei (%),[6],7%
same,Population Healthy Nuclei (%),[6],82%
same,Population Hoechst High Intensity Objects (%),[6],3%
same,Population Membrane Permeable-Phenotype (%),[6],0%
same,Population Mitochondria Different-Phenotype (%),[6],45%
same,Population Mitotic Cells (%),[6],71%
same,Population Normal (%),[6],96%
same,Population Pyknosed Nuclei (%),[6],10%
same,Population Tubulin-Different-Phenotype (%),[6],19%
same,Total Cell Count,[6],403
same,Population Apoptotic (%),[7],50%
same,Population Fragmented Nuclei (%),[7],8%
same,Population Healthy Nuclei (%),[7],76%
same,Population Hoechst High Intensity Objects (%),[7],4%
same,Population Membrane Permeable-Phenotype (%),[7],0%
same,Population Mitochondria Different-Phenotype (%),[7],43%
same,Population Mitotic Cells (%),[7],50%
same,Population Normal (%),[7],95%
same,Population Pyknosed Nuclei (%),[7],14%
same,Population Tubulin-Different-Phenotype (%),[7],40%
same,Total Cell Count,[7],379
same,Population Apoptotic (%),[8],41%
same,Population Fragmented Nuclei (%),[8],7%
same,Population Healthy Nuclei (%),[8],79%
same,Population Hoechst High Intensity Objects (%),[8],15%
same,Population Mitochondria Different-Phenotype (%),[8],55%
same,Population Mitotic Cells (%),[8],58%
same,Population Normal (%),[8],84%
same,Population Pyknosed Nuclei (%),[8],13%
same,Population Tubulin-Different-Phenotype (%),[8],31%
same,Total Cell Count,[8],411
same,Population Apoptotic (%),[9],33%
same,Population Fragmented Nuclei (%),[9],11%
same,Population Healthy Nuclei (%),[9],81%
same,Population Hoechst High Intensity Objects (%),[9],1%
same,Population Membrane Permeable-Phenotype (%),[9],1%
same,Population Mitochondria Different-Phenotype (%),[9],17%
same,Population Mitotic Cells (%),[9],66%
same,Population Normal (%),[9],98%
same,Population Pyknosed Nuclei (%),[9],7%
same,Population Tubulin-Different-Phenotype (%),[9],17%
same,Total Cell Count,[9],957
same,Population Apoptotic (%),[10],39%
same,Population Fragmented Nuclei (%),[10],14%
same,Population Healthy Nuclei (%),[10],80%
same,Population Hoechst High Intensity Objects (%),[10],3%
same,Population Membrane Permeable-Phenotype (%),[10],0%
same,Population Mitochondria Different-Phenotype (%),[10],22%
same,Population Mitotic Cells (%),[10],60%
same,Population Normal (%),[10],96%
same,Population Pyknosed Nuclei (%),[10],5%
same,Population Tubulin-Different-Phenotype (%),[10],13%
same,Total Cell Count,[10],593
same,Population Apoptotic (%),[11],29%
same,Population Fragmented Nuclei (%),[11],14%
same,Population Healthy Nuclei (%),[11],76%
same,Population Hoechst High Intensity Objects (%),[11],3%
same,Population Membrane Permeable-Phenotype (%),[11],1%
same,Population Mitochondria Different-Phenotype (%),[11],37%
same,Population Mitotic Cells (%),[11],70%
same,Population Normal (%),[11],96%
same,Population Pyknosed Nuclei (%),[11],8%
same,Population Tubulin-Different-Phenotype (%),[11],30%
same,Total Cell Count,[11],511
same,Population Apoptotic (%),[12],45%
same,Population Healthy Nuclei (%),[12],75%
same,Population Hoechst High Intensity Objects (%),[12],7%
same,Population Membrane Permeable-Phenotype (%),[12],0%
same,Population Mitochondria Different-Phenotype (%),[12],36%
same,Population Mitotic Cells (%),[12],54%
same,Population Normal (%),[12],92%
same,Population Pyknosed Nuclei (%),[12],10%
same,Population Tubulin-Different-Phenotype (%),[12],23%
same,Total Cell Count,[12],516

# From ChEMBL document CHEMBL5058577, “EUbOPEN Chemogenomics Library 2 (Multiplex)” (2022)
